pEC50, pIC50: −log10 of the molar value. Active and inactive are the calls of the source. The calls are words filed in the database; no cut-off is given here.
Assays:
[1] = target: T1, Delta-aminolevulinic acid dehydratase (Escherichia coli (strain K12)) (UniProt P0ACB2); experiment: Inhibition of Escherichia coli recombinant PBGS using 5-ALA as substrate at 50 to 200 uM at pH 7 to 8.5 by buffer scan assay in presence of KCl
T1 sequence (whole entry): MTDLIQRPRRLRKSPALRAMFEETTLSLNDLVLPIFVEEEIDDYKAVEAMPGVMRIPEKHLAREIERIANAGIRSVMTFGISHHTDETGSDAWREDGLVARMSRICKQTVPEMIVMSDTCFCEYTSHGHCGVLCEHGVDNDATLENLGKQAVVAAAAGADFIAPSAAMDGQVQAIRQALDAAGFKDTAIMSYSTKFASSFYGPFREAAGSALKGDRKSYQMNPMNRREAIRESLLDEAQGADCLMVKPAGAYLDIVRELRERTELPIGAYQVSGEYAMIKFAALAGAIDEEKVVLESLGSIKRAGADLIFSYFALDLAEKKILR

[2] = target: Delta-aminolevulinic acid dehydratase (Pseudomonas aeruginosa (strain ATCC 15692 / PAO1 / 1C / PRS 101 / LMG12228)) (UniProt Q59643); experiment: Activation of Pseudomonas aeruginosa PAO1 recombinant PBGS using 0.2 mM 5-ALA as substrate at 10 to 10000 uM at pH 7.5 by buffer scan assay in presence of 10 mM MgCl2
[3] = target: Delta-aminolevulinic acid dehydratase (Pseudomonas aeruginosa (strain ATCC 15692 / PAO1 / 1C / PRS 101 / LMG12228)) (UniProt Q59643); experiment: Stimulation of Pseudomonas aeruginosa PAO1 recombinant PBGS using 5 mM 5-ALA as substrate assessed as increase in Vmax at 50 to 200 uM at pH 8 by buffer scan assay in presence of 1 mM MgCl2 and 1 to 1000 mM KCl
[4] = target: Delta-aminolevulinic acid dehydratase (Pseudomonas aeruginosa (strain ATCC 15692 / PAO1 / 1C / PRS 101 / LMG12228)) (UniProt Q59643); experiment: Inhibition of Pseudomonas aeruginosa PAO1 recombinant PBGS assessed as inhibition of octamer-inducing effect of K+ by nondenaturing PAGE analysis
Outline: (§1)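 PaPBGS (3 μg) preincubated 20 min at 37 °C in assay buffer with 1 mM Mg2+, 100 mM K+ and wALADin1, no 5-ALA. Run on 7.5% nondenaturing PAGE at 4 °C for 15–20 h. Coomassie for oligomer state; in-gel activity with 500 μM 5-ALA stained with Ehrlich's reagent.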

[5] = target: Delta-aminolevulinic acid dehydratase (Pseudomonas aeruginosa (strain ATCC 15692 / PAO1 / 1C / PRS 101 / LMG12228)) (UniProt Q59643); experiment: Inhibition of Pseudomonas aeruginosa PAO1 recombinant PBGS assessed as inhibition of octamer-inducing effect of Mg2+ by nondenaturing PAGE analysis; outline: as §1
[6] = target: T1, Delta-aminolevulinic acid dehydratase (Escherichia coli (strain K12)); experiment: Stimulation of Escherichia coli recombinant PBGS assessed as reduction in Mg2+-induced conversion of dimer to octamer at 8 to 2000 uM by nondenaturing PAGE analysis
Outline: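 EcPBGS (3 μg) preincubated 20 min at 37 °C in BTP pH 8.1 buffer with varied Mg2+, Zn2+ and wALADin1. Run on 7.5% nondenaturing PAGE; Coomassie stain plus in-gel activity with 500 μM 5-ALA and Ehrlich's reagent.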

[7] = target: Delta-aminolevulinic acid dehydratase (Yersinia enterocolitica W22703) (UniProt F4MUJ9); experiment: Stimulation of Yersinia enterocolitica recombinant PBGS expressed in Escherichia coli at 125 to 2000 uM by nondenaturing PAGE analysis in presence of Mg2+ and K+
Outline: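 YePBGS (2 μg) preincubated 20 min at 37 °C in BTP pH 8.0 buffer with K+, Mg2+ and wALADin1. Run on 7.5% nondenaturing PAGE; Coomassie stain and in-gel activity (100 mM KCl, 10 mM MgCl2, 500 μM 5-ALA) read with Ehrlich's reagent.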

[8] = target: Delta-aminolevulinic acid dehydratase (Pseudomonas aeruginosa (strain ATCC 15692 / PAO1 / 1C / PRS 101 / LMG12228)) (UniProt Q59643); experiment: Stimulation of Pseudomonas aeruginosa PAO1 recombinant PBGS
[9] = target: Delta-aminolevulinic acid dehydratase (Yersinia enterocolitica W22703) (UniProt F4MUJ9); experiment: Stimulation of Yersinia enterocolitica recombinant PBGS expressed in Escherichia coli using 5-ALA as substrate at 10 to 1000 uM at pH 8 in presence of MgCl2 and KCl
[10] = target: Delta-aminolevulinic acid dehydratase (Yersinia enterocolitica W22703) (UniProt F4MUJ9); experiment: Stimulation of Yersinia enterocolitica recombinant PBGS expressed in Escherichia coli using 5-ALA as substrate at 10 to 1000 uM at pH 8 in presence of 0.1 to 10000 uM MgCl2
[11] = target: T2, Delta-aminolevulinic acid dehydratase, chloroplastic (Pisum sativum, UniProt P30124); experiment: Inhibition of Pisum sativum PBGS using 5-ALA as substrate; parameters: species or system Lathyrus oleraceus
T2 sequence (P30124 whole entry): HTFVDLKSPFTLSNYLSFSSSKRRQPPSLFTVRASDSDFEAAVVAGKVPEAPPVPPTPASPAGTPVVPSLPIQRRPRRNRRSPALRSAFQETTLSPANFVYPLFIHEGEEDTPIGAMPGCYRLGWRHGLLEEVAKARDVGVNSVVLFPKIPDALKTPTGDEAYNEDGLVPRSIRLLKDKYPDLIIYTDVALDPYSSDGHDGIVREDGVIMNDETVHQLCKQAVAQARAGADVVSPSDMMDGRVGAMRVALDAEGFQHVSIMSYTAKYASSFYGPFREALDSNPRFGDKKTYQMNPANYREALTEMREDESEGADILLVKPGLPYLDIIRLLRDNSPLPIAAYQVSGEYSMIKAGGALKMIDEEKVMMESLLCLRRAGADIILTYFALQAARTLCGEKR
Outline: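 Pea (P. sativum) PBGS at 300 nM subunit in 100 mM BTP-HCl pH 8.5 with 1 mM MgCl2, 5 mM DTT and 0.2 mM 5-ALA, 15 min at 36 °C. Porphobilinogen detected with Ehrlich's reagent. Activity normalized to 6.7% DMSO control as 100%. IC50 from variable-slope normalized-response fit.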

[12] = target: T3, Delta-aminolevulinic acid dehydratase (Escherichia coli (strain K12), UniProt P0ACB2); experiment: Stimulation of Escherichia coli recombinant PBGS using 5-ALA as substrate
T3 sequence (P0ACB2 whole entry): T1 sequence (whole entry)
Outline: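 E. coli PBGS at 200 nM subunit in 100 mM BTP-HCl pH 8.1 with 1 mM MgCl2, 10 μM ZnCl2, 5 mM DTT and 0.2 mM 5-ALA, 10 min at 36 °C. Porphobilinogen detected with Ehrlich's reagent. Activity normalized to control with 6.7% DMSO set at 100%. EC50 by log(agonist) vs response variable-slope fit.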

[13] = target: Delta-aminolevulinic acid dehydratase (Yersinia enterocolitica W22703, UniProt F4MUJ9); experiment: Stimulation of Yersinia enterocolitica recombinant PBGS expressed in Escherichia coli using 5-ALA as substrate
[14] = target: T4, Delta-aminolevulinic acid dehydratase (Wolbachia sp. subsp. Brugia malayi (strain TRS)) (UniProt Q5GSR3); settings: 25 to 2500 uM
T4 sequence (whole entry): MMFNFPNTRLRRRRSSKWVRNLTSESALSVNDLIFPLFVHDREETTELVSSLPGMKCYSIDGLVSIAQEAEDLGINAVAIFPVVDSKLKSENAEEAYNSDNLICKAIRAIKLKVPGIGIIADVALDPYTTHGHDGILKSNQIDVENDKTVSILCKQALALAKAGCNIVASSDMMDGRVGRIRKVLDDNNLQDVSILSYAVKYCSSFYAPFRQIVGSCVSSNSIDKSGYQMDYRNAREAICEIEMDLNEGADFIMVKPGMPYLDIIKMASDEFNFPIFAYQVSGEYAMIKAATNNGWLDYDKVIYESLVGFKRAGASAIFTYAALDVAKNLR

Delta-aminolevulinic acid dehydratase (Yersinia enterocolitica W22703), sequence (F4MUJ9 as listed by the source): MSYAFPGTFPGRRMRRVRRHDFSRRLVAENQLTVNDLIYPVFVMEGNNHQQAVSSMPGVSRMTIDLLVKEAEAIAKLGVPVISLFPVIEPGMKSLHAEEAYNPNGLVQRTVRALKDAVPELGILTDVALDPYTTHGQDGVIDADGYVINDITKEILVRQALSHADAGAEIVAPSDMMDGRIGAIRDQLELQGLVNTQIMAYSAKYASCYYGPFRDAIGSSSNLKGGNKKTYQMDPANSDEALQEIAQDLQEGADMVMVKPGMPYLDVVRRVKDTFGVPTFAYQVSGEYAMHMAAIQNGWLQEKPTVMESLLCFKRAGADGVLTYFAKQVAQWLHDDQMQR
Delta-aminolevulinic acid dehydratase (Pseudomonas aeruginosa (strain ATCC 15692 / PAO1 / 1C / PRS 101 / LMG12228)), sequence (Q59643 whole entry): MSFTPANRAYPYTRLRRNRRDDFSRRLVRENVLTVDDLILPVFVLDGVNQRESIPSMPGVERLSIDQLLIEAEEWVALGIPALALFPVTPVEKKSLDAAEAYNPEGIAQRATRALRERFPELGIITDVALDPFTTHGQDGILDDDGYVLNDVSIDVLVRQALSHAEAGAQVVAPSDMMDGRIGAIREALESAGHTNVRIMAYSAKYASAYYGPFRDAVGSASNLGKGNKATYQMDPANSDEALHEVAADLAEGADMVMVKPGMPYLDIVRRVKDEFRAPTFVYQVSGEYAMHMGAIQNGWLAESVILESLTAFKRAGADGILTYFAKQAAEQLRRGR
Delta-aminolevulinic acid dehydratase (Yersinia enterocolitica W22703, UniProt F4MUJ9), sequence (F4MUJ9 whole entry, one chain of several): as the sequence (F4MUJ9 as listed by the source) above

O=C(O)c1ccc2c(c1)nc(CCNC(=O)c1cccs1)n2Cc1cccc(C(F)(F)F)c1
inhibition [1]: Active
Activity [2]: Active
Activity [3]: Active
inhibition [4]: Dose-dependent effect
inhibition [5]: Dose-dependent effect
Activity [6]: Active
Activity [7]: inactive
Activity [8]: 20%
Activity [9]: Active
Activity [10]: Active
pIC50 [11]: 4.97
pEC50 [12]: 4.22
pEC50 [13]: 4.18
inhibition [14]: inactive
